Values after ≈ are worked out from the molar mass of the structure shown. Active and inactive are the calls of the source.
Assays:
[1] = test system: HCT-8; assay: Effective dose required for inhibitory activity against HCT-8 human tumor cell line.; type: functional; conditions: read-out: ED50 (the source's name)
In short: (§1)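 Human tumor lines were grown in RPMI-1640 with 25 mM HEPES, 0.25% sodium bicarbonate, 10% FBS and 100 µg/mL kanamycin. KB-VIN is a vincristine-resistant KB subline, and PTX10 is a 1A9 subline with mutated β-tubulin. Trypsinized cells (1500–7500/well) got compound from DMSO stock for 3 days continuous. Cells were fixed with cold 50% TCA, stained with 0.4% SRB, and read at 562 nm. ED50 is the 50% growth-reduction concentration; not active means ≤5% inhibition at the top concentration.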

[2] = test system: 1A9/ptx-10; assay: Effective dose required for inhibitory activity against PTX10 human tumor cell line; type: functional; conditions: read-out: ED50 (the source's name); in short: as §1
[3] = test system: 1A9; assay: Percent inhibition against 1A9 human tumor cell line at <0.00008 ug/mL; type: functional
[4] = test system: MCF7; assay: Effective dose required for inhibitory activity against MCF-7 human tumor cell line.; type: functional; conditions: read-out: ED50 (the source's name); in short: as §1
[5] = test system: KB; assay: Effective dose required for inhibitory activity against KB human tumor cell line.; type: functional; conditions: read-out: ED50 (the source's name); in short: as §1
[6] = test system: SK-MEL-2; assay: Effective dose required for inhibitory activity against SK-MEL-2 human tumor cell line.; type: functional; conditions: read-out: ED50 (the source's name); in short: as §1
[7] = test system: PC-3; assay: Effective dose required for inhibitory activity against PC-3 human tumor cell line.; type: functional; conditions: read-out: ED50 (the source's name); in short: as §1
[8] = test system: CAKI-1; assay: Effective dose required for inhibitory activity against CAK1 human tumor cell line; type: functional; conditions: read-out: ED50 (the source's name); in short: as §1
[9] = test system: A549; assay: Effective dose required for inhibitory activity against A549 human tumor cell line.; type: functional; conditions: read-out: ED50 (the source's name); in short: as §1
[10] = test system: KB; assay: Effective dose required for inhibitory activity against KB-VIN human tumor cell line.; type: functional; conditions: read-out: ED50 (the source's name); in short: as §1
[11] = test system: HOS; assay: Effective dose required for inhibitory activity against HOS human tumor cell line.; type: functional; conditions: read-out: ED50 (the source's name); in short: as §1
[12] = test system: 1A9; assay: Effective dose required for inhibitory activity against 1A9 human tumor cell line.; type: functional; conditions: read-out: ED50 (the source's name); in short: as §1
[13] = test system: MCF7; assay: Percent inhibition against MCF-7 human tumor cell line at <5 ug/mL; type: functional
[14] = test system: 1A9/ptx-10; assay: Percent inhibition against PTX10 human tumor cell line at >10 ug/mL; type: functional
[15] = test system: HOS; assay: Effective dose required for inhibitory activity against HOS human tumor cell line; Not active; type: functional, cell-based; in short: as §1
[16] = test system: CAKI-1; assay: Effective dose required for inhibitory activity against CAK1 human tumor cell line; Not active; type: functional, cell-based; in short: as §1
[17] = test system: A549; assay: Effective dose required for inhibitory activity against A549 human tumor cell line; Not active; type: functional, cell-based; in short: as §1

| SMILES | EC50 [1] [µg/mL] | EC50 [2] [µg/mL] | Inhibition [3] [%] | EC50 [4] [µg/mL] | EC50 [5] [µg/mL] | EC50 [6] [µg/mL] | EC50 [7] [µg/mL] | EC50 [8] [µg/mL] | EC50 [9] [µg/mL] | EC50 [10] [µg/mL] | EC50 [11] [µg/mL] | EC50 [12] [ng/mL] | Inhibition [13] [%] | Inhibition [14] [%] | NA [15] | NA [16] | NA [17] |
| --- | --- | --- | --- | --- | --- | --- | --- | --- | --- | --- | --- | --- | --- | --- | --- | --- | --- |
| CCCCCCCCCC[C@@H](O)[C@@H]1CC[C@@H]([C@@H]2CC[C@@H]([C@H](O)CCCCCCCCCC(O)CC3=CC(C)OC3=O)O2)O1 (some centres undefined) [BULLATACIN] | 14.9 (≈ 24.5 µM) | 8 (≈ 13.1 µM) | 55 | 8.4 (≈ 13.8 µM) | 10 (≈ 16.4 µM) | 17.1 (≈ 28.1 µM) | 14.3 (≈ 23.5 µM) | 16.8 (≈ 27.6 µM) | 13.3 (≈ 21.8 µM) | 16.1 (≈ 26.4 µM) | 11.9 (≈ 19.5 µM) | – | – | – | – | – | – |
| CCCCCCCCCCCCCC[C@@H](O)[C@H]1CC[C@H]([C@H](O)CCCCC(O)CCCCCC(O)CC2=C[C@H](C)OC2=O)O1 (some centres undefined) | 12.7 (≈ 20.3 µM) | 7.2 (≈ 11.5 µM) | – | 5.6 (≈ 8.96 µM) | 9 (≈ 14.4 µM) | 15 (≈ 24 µM) | 12.2 (≈ 19.5 µM) | 16 (≈ 25.6 µM) | 11.5 (≈ 18.4 µM) | 13.3 (≈ 21.3 µM) | 13.6 (≈ 21.8 µM) | 500 (≈ 0.8 µM) | – | – | – | – | – |
| CCCCCCCCCCCC[C@@H](O)[C@H]1CC[C@H]([C@H](O)CCCCCC(O)CCCC[C@@H](O)CC2=C[C@H](C)OC2=O)O1 (some centres undefined) | 14.2 (≈ 23.8 µM) | 9.3 (≈ 15.6 µM) | – | – | 11.8 (≈ 19.8 µM) | 13.1 (≈ 21.9 µM) | 7.8 (≈ 13.1 µM) | 16.3 (≈ 27.3 µM) | 12 (≈ 20.1 µM) | 17 (≈ 28.5 µM) | 13.1 (≈ 21.9 µM) | 500 (≈ 0.838 µM) | 57 | – | – | – | – |
| CCCCCCCCCC[C@H](O)[C@H]1CC[C@H]([C@H]2CC[C@H]([C@H](O)CCCCCCCC[C@@H](O)CC3=C[C@H](C)OC3=O)O2)O1 [MOLVIZARIN] | 14.9 (≈ 25 µM) | 8.7 (≈ 14.6 µM) | – | 7.7 (≈ 12.9 µM) | 10 (≈ 16.8 µM) | 16.4 (≈ 27.6 µM) | 12.9 (≈ 21.7 µM) | 16.4 (≈ 27.6 µM) | 12.9 (≈ 21.7 µM) | 13.9 (≈ 23.4 µM) | 9.9 (≈ 16.6 µM) | 0.005 (≈ 8.41e-06 µM) | – | – | – | – | – |
| CCCCCCCCCCCC[C@@H](O)[C@H]1CC[C@H]([C@H](O)CCCCC(=O)CCCCCCCC2=C[C@H](C)OC2=O)O1 | > 20 | – | – | 9.5 (≈ 16.4 µM) | > 20 | > 20 | > 20 | – | > 20 | > 20 | – | 760 (≈ 1.31 µM) | – | 31 | inactive | inactive | – |
| CCCCCCCCCCCCCCCCCC1OC1C1OC1CCCCCCCCC1=C[C@H](C)OC1=O (some centres undefined) | > 20 | – | – | > 20 | > 20 | > 20 | > 20 | – | > 20 | > 20 | > 20 | 8800 (≈ 16.5 µM) | – | 15 | – | inactive | – |
| CCCCCC(O)C(O)CCCCCC[C@@H](O)[C@H]1CC[C@H](CCCCCCCCCC[C@@H](O)CC2=C[C@H](C)OC2=O)O1 (some centres undefined) [MURICIN A] | 15 (≈ 25.1 µM) | 8.2 (≈ 13.7 µM) | – | 6 (≈ 10.1 µM) | 12.8 (≈ 21.4 µM) | 18 (≈ 30.2 µM) | 14.1 (≈ 23.6 µM) | > 20 | 16.8 (≈ 28.1 µM) | 15 (≈ 25.1 µM) | 18.4 (≈ 30.8 µM) | 330 (≈ 0.553 µM) | – | – | – | – | – |
| CCCCCC[C@H](O)CCC[C@H](O)[C@H]1CC[C@H]([C@H]2CC[C@H]([C@H](O)CCCCCCCCCCCCC3=C[C@H](C)OC3=O)O2)O1 [SQUAMOCIN] | 9.8 (≈ 15.7 µM) | 7 (≈ 11.2 µM) | – | 6 (≈ 9.63 µM) | 8.1 (≈ 13 µM) | 16.5 (≈ 26.5 µM) | 11.1 (≈ 17.8 µM) | 13.5 (≈ 21.7 µM) | 9.3 (≈ 14.9 µM) | 12 (≈ 19.3 µM) | 8.5 (≈ 13.6 µM) | 0.32 (≈ 0.000514 µM) | – | – | – | – | – |
| CCCCCCCCCCCC[C@@H](O)[C@H]1CC[C@H]([C@H](O)CCCCCCCCCC[C@@H](O)CC2=C[C@H](C)OC2=O)O1 [MURISOLIN] | > 20 | – | – | > 20 | > 20 | > 20 | > 20 | > 20 | – | > 20 | – | 960 (≈ 1.65 µM) | – | 21 | inactive | – | inactive |
